Reference: ChEMBL document CHEMBL5653606 (J Pharmacol Exp Ther, 2011)
The source made the active and inactive calls.

How the values were obtained:
[1] = target: T1, Fatty-acid amide hydrolase 1 (Homo sapiens, UniProt O00519); test: Inhibition of human FAAH assessed as kinact/Ki ratio incubated for 1 min in presence of glutamate dehydrogenase by 384-well format microplate reader assay
T1 sequence (O00519 whole entry): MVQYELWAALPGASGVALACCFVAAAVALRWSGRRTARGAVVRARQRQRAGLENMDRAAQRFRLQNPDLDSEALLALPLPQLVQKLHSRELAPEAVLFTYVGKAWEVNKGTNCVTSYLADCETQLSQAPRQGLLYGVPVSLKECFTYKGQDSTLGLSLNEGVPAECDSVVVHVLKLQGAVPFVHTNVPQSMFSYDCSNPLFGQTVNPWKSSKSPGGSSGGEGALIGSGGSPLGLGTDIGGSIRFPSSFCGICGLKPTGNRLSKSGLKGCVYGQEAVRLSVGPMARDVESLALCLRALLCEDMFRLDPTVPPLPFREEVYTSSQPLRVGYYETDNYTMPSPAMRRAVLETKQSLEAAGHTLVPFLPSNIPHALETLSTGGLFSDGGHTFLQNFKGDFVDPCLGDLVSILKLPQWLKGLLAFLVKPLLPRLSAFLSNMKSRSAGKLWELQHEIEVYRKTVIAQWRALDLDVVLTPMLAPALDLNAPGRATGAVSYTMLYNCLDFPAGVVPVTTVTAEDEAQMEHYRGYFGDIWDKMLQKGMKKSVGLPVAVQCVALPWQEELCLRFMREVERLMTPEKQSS

[2] = target: T2, Fatty-acid amide hydrolase 1 (Rattus norvegicus, UniProt P97612); test: Inhibition of rat FAAH assessed as kinact/Ki ratio incubated for 1 min in presence of glutamate dehydrogenase by 384-well format microplate reader assay
T2 sequence (P97612 whole entry): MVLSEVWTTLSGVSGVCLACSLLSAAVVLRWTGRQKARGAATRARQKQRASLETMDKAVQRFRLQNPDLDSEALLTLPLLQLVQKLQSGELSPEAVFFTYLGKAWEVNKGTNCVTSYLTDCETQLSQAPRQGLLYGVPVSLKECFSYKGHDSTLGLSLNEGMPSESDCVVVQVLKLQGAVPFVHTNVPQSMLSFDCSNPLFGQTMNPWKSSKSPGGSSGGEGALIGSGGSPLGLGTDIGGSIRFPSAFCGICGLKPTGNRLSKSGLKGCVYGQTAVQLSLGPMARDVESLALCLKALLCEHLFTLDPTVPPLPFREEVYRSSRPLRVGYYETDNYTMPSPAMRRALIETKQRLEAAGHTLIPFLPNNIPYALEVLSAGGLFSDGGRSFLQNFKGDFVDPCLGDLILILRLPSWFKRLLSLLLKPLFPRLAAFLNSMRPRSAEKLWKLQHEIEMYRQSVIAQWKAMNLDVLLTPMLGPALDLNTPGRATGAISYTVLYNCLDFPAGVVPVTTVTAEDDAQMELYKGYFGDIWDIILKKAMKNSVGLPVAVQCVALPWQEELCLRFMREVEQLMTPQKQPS

[3] = target: T3, Fatty-acid amide hydrolase 1 (Homo sapiens) (UniProt O00519); test: Inhibition of FAAH in human brain at 100 uM in presence of FP-rhodamine by competitive activity-based protein profiling method; type: tissue-based
T3 sequence (whole entry): T1 sequence (O00519 whole entry)
Method in brief: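 Competitive ABPP on human and mouse brain, liver and heart proteomes (membrane and soluble fractions), exposed to compound at 10 or 100 μM or to DMSO. Serine hydrolases were then labeled with FP-rhodamine. Gels were read by fluorescence scanning, and loss of band labeling (FAAH or other hydrolases by kDa) was judged.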

Rattus norvegicus = test: Antihyperalgesic activity in CFA induced Sprague-Dawley rat assessed as inhibition of mechanical allodynia at 0.003 to 10 mg/kg, po measured for 4 hrs by von frey test; type: functional, organism-based; conditions: dose 0.003-10 mg/kg
Method in brief: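 Male Sprague-Dawley rats (200–250 g) given 150 μl CFA (1 mg/ml in mineral oil) intraplantar in the hind paw. Mechanical paw withdrawal thresholds read with Von Frey hairs on day 5 postinjection. Dosed orally as nanocrystalline suspension in 2% polyvinylpyrrolidone/0.15% SDS in water, 10 ml/kg. PWTs taken 4 h postdose for dose-response, or at 1, 2, 4, 8, 24 h for time course.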

[4] = target: T4, Fatty-acid amide hydrolase 1 (Rattus norvegicus) (UniProt P97612); test: In vivo inhibition of FAAH in CFA induced Sprague-Dawley rat WBC at 0.1 to 10 mg/kg, po relative to control; type: functional, organism-based; conditions: dose 0.1-10 mg/kg
T4 sequence (whole entry): T2 sequence (P97612 whole entry)
Method in brief: (§1)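 Brain and blood leukocyte membrane fractions from CFA rats after oral dosing. FAAH activity measured with 3H-labeled AEA substrate, quantifying released 3H-ethanolamine; n = 3 rats/group. Time course sampled at 1, 2, 4, 8, 24 h after 1 mg/kg.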

[5] = target: T4, Fatty-acid amide hydrolase 1 (Rattus norvegicus); test: In vivo inhibition of FAAH in CFA induced Sprague-Dawley rat brain at 0.1 to 10 mg/kg, po relative to control; type: functional, organism-based; conditions: dose 0.1-10 mg/kg; method in brief: as §1
[6] = target: T4, Fatty-acid amide hydrolase 1 (Rattus norvegicus); test: In vivo inhibition of FAAH in CFA induced Sprague-Dawley rat plasma assessed as elevation of NAE level at 0.1 to 10 mg/kg, po; type: functional, organism-based; conditions: dose 0.1-10 mg/kg
Method in brief: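 Lipid (NAE) levels in rat brain and plasma measured by LC/MS after oral dosing in CFA rats; n = 3 rats/group. Time-course samples taken at 1, 2, 4, 8, 24 h after 1 mg/kg.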

[7] = Ratio of drug concentration in CFA induced Sprague-Dawley rat brain to plasma at 0.1 to 10 mg/kg, po by LC/MS analysis; type: ADME, organism-based; conditions: brain and plasma, dose 0.1-10 mg/kg
Method in brief: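 Male Sprague-Dawley rats (200–250 g) received 150 μl CFA (1 mg/ml suspension in mineral oil) into the plantar hind paw. On day 5 they were dosed orally at 0.003–10 mg/kg as a nanocrystalline suspension in 2% polyvinylpyrrolidone/0.15% SDS in H₂O at 10 ml/kg. Drug levels were measured in brain tissue and plasma in the dose-response study, where PWTs were read at 4 h post-dose.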

[8] = target: T4, Fatty-acid amide hydrolase 1 (Rattus norvegicus); test: In vivo inhibition of FAAH in CFA induced Sprague-Dawley rat plasma assessed as elevation of PEA level at 1 mg/kg, po measured for 1 to 24 hrs; type: functional, organism-based; conditions: time 1-24 hrs
Mus musculus [9] = test: Antinociceptive activity in C57BL6/J mouse assessed as increased tail withdrawal latency at 1 to 10 mg/kg, po administered for 4 hrs; type: functional, organism-based; conditions: dose 1-10 mg/kg
Method in brief: (§2)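 Male C57BL/6J mice, 7 weeks old, n = 8/group, dosed orally at 1 or 10 mg/kg in PEG 300 (4 ml/kg). Tetrad tested 4 h postdose: locomotor activity, tail-immersion thermal nociception, catalepsy (assessed 60 s), body temperature. Means ± S.E.M. versus vehicle.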

Mus musculus [10] = test: Antinociceptive activity in C57BL6/J mouse assessed as effect in catalepsy at 1 to 10 mg/kg, po administered for 4 hrs; type: functional, organism-based; conditions: dose 1-10 mg/kg; method in brief: as §2
Mus musculus [11] = test: In vivo inhibition of rhodamine-azide tagged FAAH expressed in mouse brain at 10 mg/kg, po by CC-ABPP method based in-gel fluorescence scanning analysis; type: functional, organism-based

Compound: O=C(Nc1cccnn1)N1CCC(=Cc2cccc(Oc3ccc(C(F)(F)F)cn3)c2)CC1
- IC50 [1]: 50.4 nM
- IC50 [2]: 43.1 nM
- inhibition [3]: Active
- Activity (Rattus norvegicus): Active
- inhibition [4]: 98%
- inhibition [5]: 98%
- inhibition [6]: Active
- Kp [7]: 1.3
- inhibition [8]: Active
- Activity (Mus musculus [9]): Toxic
- Activity (Mus musculus [10]): Non-Toxic
- inhibition (Mus musculus [11]): Active
